Experimental data as given in ChEMBL document CHEMBL4513216, “Probing the Open Global Health Chemical Diversity Library for Multistage-Active Starting Points for Next-Generation Antimalarials” (ACS Infect Dis, 2020).

Experiment: Toxicity liver stage against HepG2, at 10uM
Format: cell-based
Parameters: test concentration 10 uM, cell line HepG2-A16-CD81EGFP
Settings: human, HepG2-A16-CD81EGFP cells; read-out: INHIBITION
Method in brief: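 Uninfected HepG2-A16-CD81EGFP cells, 3 × 10^3 per well, 1536-well, plated on prespotted compound at 10 μM final, parasite-free screening media added to match infected plates; puromycin 10 μM positive, DMSO 0.5% negative; run in parallel with 48 h PbLuc assay at 37 °C, 5% CO2; viability by CellTiter-Glo luminescence, normalized to controls.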

For Cc1nc(CCNC(=O)NCc2ccc(N(C)C)nc2)cs1, which cytotoxicity at 10 µM is on record?
The cytotoxicity at 10 µM was -11.3%.

With CCN(CC)CC[C@H]1CN(C(=O)c2ccc(F)cc2)CC[C@H]1CC(=O)O as the compound, how does the cytotoxicity at 10 µM read?
The cytotoxicity at 10 µM was 3.1%.

With Cc1nnc(SC2CCc3ccccc3NC2=O)n1C (centres undefined) as the compound, how does the cytotoxicity at 10 µM read?
The cytotoxicity at 10 µM was -1.31%.

Which cytotoxicity at 10 µM does the source give for CS(=O)(=O)N1CCN(c2cc(-n3cccc3)ncn2)CC1 here?
The cytotoxicity at 10 µM was 4.65%.

With CC(C)CN1C(=O)C2(CCN(Cc3ccc(F)cc3)C2)c2ccccc21 (centres undefined) as the compound, how does the cytotoxicity at 10 µM read?
Its cytotoxicity at 10 µM is 13%.

Which cytotoxicity at 10 µM does the source give for O=C(NCC1CC1)C1=NOC2(CCN(Cc3ccc(Cl)c(F)c3)C2)C1 (centres undefined) here?
The cytotoxicity at 10 µM was 13.5%.

With Cn1ccc(C(=O)NC2CCC23CCN(Cc2nccs2)CC3)c1 (centres undefined) as the compound, how does the cytotoxicity at 10 µM read?
The cytotoxicity at 10 µM was -136%.

For COC(=O)c1sccc1S(=O)(=O)N1CCC(Oc2ncccc2Cl)CC1, which cytotoxicity at 10 µM is on record?
The cytotoxicity at 10 µM was -16.8%.

Which cytotoxicity at 10 µM does the source give for COc1cccc(-c2cc(C(=O)N3N=C(C)CC3(O)C(F)(F)F)[nH]n2)c1 (centres undefined) here?
Its cytotoxicity at 10 µM is 5.97%.

With CCn1cc(S(=O)(=O)N2CCN(C(=O)c3cc(Br)cs3)CC2)c(C)n1 as the compound, how does the cytotoxicity at 10 µM read?
The cytotoxicity at 10 µM was 2.73%.

With CC(C(=O)O)n1nc(C(F)(F)F)c(Br)c1C1CC1 (centres undefined) as the compound, how does the cytotoxicity at 10 µM read?
Its cytotoxicity at 10 µM is 10.3%.

With Cc1nn(C)cc1-c1cc(C(=O)N2CCc3ncc(Cl)cc3C2)no1 as the compound, how does the cytotoxicity at 10 µM read?
The cytotoxicity at 10 µM was 1.18%.

Which cytotoxicity at 10 µM does the source give for O=C(Cc1cccs1)N1CCC(O)(CN2CCc3ccccc3C2)C1 (centres undefined) here?
The cytotoxicity at 10 µM was -1.47%.

With CN(C(=O)C1CCOCC1)[C@@H]1CCC[C@@H](N2CCOCC2)[C@@H]1O as the compound, how does the cytotoxicity at 10 µM read?
The cytotoxicity at 10 µM was 2.19%.

Which cytotoxicity at 10 µM does the source give for Cc1cnc(C2CCCN(C(=O)c3c[nH]c(=O)[nH]c3=O)C2)s1 (centres undefined) here?
Its cytotoxicity at 10 µM is -1.58%.

With CC(=O)N1CCOC(c2cc(N3CC(O)C3)nc(C)n2)C1 (centres undefined) as the compound, how does the cytotoxicity at 10 µM read?
Its cytotoxicity at 10 µM is 3.16%.

For COCCC(=O)N1CCC(c2noc3nc(C)cc(C(F)(F)F)c23)CC1, which cytotoxicity at 10 µM is on record?
Its cytotoxicity at 10 µM is 4.45%.

For Nc1nc(C2CCN(C(=O)c3cncs3)CC2)cs1, which cytotoxicity at 10 µM is on record?
Its cytotoxicity at 10 µM is -1.49%.

Which cytotoxicity at 10 µM does the source give for CCCN1Cc2ccccc2NC(=O)C12CCNC2 (centres undefined) here?
The cytotoxicity at 10 µM was 5.92%.

For Cc1cc(C)n(-c2cccc(NC(=O)N3CCC[C@@H]3CO)c2)n1, which cytotoxicity at 10 µM is on record?
Its cytotoxicity at 10 µM is 13.9%.

With O=C(Cc1cccc(F)c1F)NS(=O)(=O)c1ccc(Cl)cn1 as the compound, how does the cytotoxicity at 10 µM read?
Its cytotoxicity at 10 µM is 0.545%.

For CNc1nc(CS(=O)(=O)c2ccccc2)cs1, which cytotoxicity at 10 µM is on record?
Its cytotoxicity at 10 µM is 13%.

With Cc1ccc(CN(C)C(=O)CNC(C)(C)c2noc(C(C)(C)C)n2)o1 as the compound, how does the cytotoxicity at 10 µM read?
Its cytotoxicity at 10 µM is 2.43%.

With Cc1ncccc1C(=O)Nc1cccc(Cn2ccccc2=O)c1 as the compound, how does the cytotoxicity at 10 µM read?
Its cytotoxicity at 10 µM is 3.06%.

With COc1ccc(CCN2CCCC(n3cncn3)C2)cc1 (centres undefined) as the compound, how does the cytotoxicity at 10 µM read?
The cytotoxicity at 10 µM was -6.2%.

For CSCC(C)N(C)C(=O)CN1CCN(c2ccccn2)CC1 (centres undefined), which cytotoxicity at 10 µM is on record?
The cytotoxicity at 10 µM was -7.59%.

Which cytotoxicity at 10 µM does the source give for O=C(CN1CCCNC1=O)N(Cc1ccccc1)CC(F)F here?
The cytotoxicity at 10 µM was 5.9%.

For CS(=O)(=O)NCC1CCCCN1Cc1cccc(C#N)c1 (centres undefined), which cytotoxicity at 10 µM is on record?
Its cytotoxicity at 10 µM is 0.528%.

Which cytotoxicity at 10 µM does the source give for Cc1ccc(N2CCCN(C(=O)c3cccc4c3ccn4C)CC2)nn1 here?
Its cytotoxicity at 10 µM is 0.983%.

Which cytotoxicity at 10 µM does the source give for CC1CN(S(=O)(=O)c2cc(S(C)(=O)=O)ccc2Br)c2cccnc2O1 (centres undefined) here?
Its cytotoxicity at 10 µM is -0.346%.

Which cytotoxicity at 10 µM does the source give for Cc1oc(NC(=O)C(C)N2CCN(C(C)(C)CO)CC2)c(C#N)c1C (centres undefined) here?
The cytotoxicity at 10 µM was -3.62%.

With CCOC(=O)c1cnn(C2CCN(C(=O)CCC(C)C)CC2)c1N as the compound, how does the cytotoxicity at 10 µM read?
Its cytotoxicity at 10 µM is -0.12%.

With Cc1nc(C)n(CC2CCCN2CC(=O)Nc2nncs2)n1 (centres undefined) as the compound, how does the cytotoxicity at 10 µM read?
Its cytotoxicity at 10 µM is 14.3%.

For Cc1cccc(NC(=O)CN(C)C(=O)c2scnc2C)n1, which cytotoxicity at 10 µM is on record?
The cytotoxicity at 10 µM was -3.79%.

With O=C(Nc1ccnc2ccnn12)c1ccc(N2CCC(O)CC2)cc1 as the compound, how does the cytotoxicity at 10 µM read?
The cytotoxicity at 10 µM was 53.4%.

Which cytotoxicity at 10 µM does the source give for Cc1nc(NC(=O)NCc2nc3cccc(C)c3n2C)oc1C here?
The cytotoxicity at 10 µM was -6.71%.

Which cytotoxicity at 10 µM does the source give for C=C(C)CN(CC)Cc1nc(CC)no1 here?
Its cytotoxicity at 10 µM is 12.6%.

For CNC(=O)c1cccc(NC(=O)NC(C)c2cc(C)oc2C)c1C (centres undefined), which cytotoxicity at 10 µM is on record?
Its cytotoxicity at 10 µM is -9.26%.

Which cytotoxicity at 10 µM does the source give for CC(=O)N(CCC(=O)NC1(C#N)CCC1)Cc1ccccc1 here?
Its cytotoxicity at 10 µM is 12.6%.

With CCc1cc(CNC(=O)Nc2cc(F)cc(N3CCCC3)c2)on1 as the compound, how does the cytotoxicity at 10 µM read?
The cytotoxicity at 10 µM was 4.79%.

For CC(NCCCC#N)c1ccc(-c2cccnc2)cc1 (centres undefined), which cytotoxicity at 10 µM is on record?
The cytotoxicity at 10 µM was 11.3%.

With COCCN(c1ccncc1)S(=O)(=O)c1cc(C)cc(F)c1 as the compound, how does the cytotoxicity at 10 µM read?
Its cytotoxicity at 10 µM is 7.83%.

For CN(C)Cc1nc(C2(NC(=O)Nc3cccc(F)c3)CCCC2)no1, which cytotoxicity at 10 µM is on record?
The cytotoxicity at 10 µM was 2.32%.

For Cc1cc(C(=O)Nc2ccn(CCCN3CCCC3)n2)no1, which cytotoxicity at 10 µM is on record?
The cytotoxicity at 10 µM was -4.13%.

For Cc1cccc(N(CC(=O)N2CCCCC2)Cc2nc(=O)[nH][nH]2)c1, which cytotoxicity at 10 µM is on record?
Its cytotoxicity at 10 µM is -2.85%.

For Cc1ccc(OCc2nnc(SCC3CCCN(C)C3)o2)cc1 (centres undefined), which cytotoxicity at 10 µM is on record?
Its cytotoxicity at 10 µM is -3.73%.

For CCOCc1ccccc1NC(=O)NC1CCN(CC(F)(F)F)C1 (centres undefined), which cytotoxicity at 10 µM is on record?
The cytotoxicity at 10 µM was 1.81%.

With Cc1nnc(NC(=O)CN(C)CC2CCCN2c2cccnn2)s1 (centres undefined) as the compound, how does the cytotoxicity at 10 µM read?
Its cytotoxicity at 10 µM is -15%.

Which cytotoxicity at 10 µM does the source give for N#CCCN(C(=O)CN1CCCC1Cc1ccccc1)c1ccccc1 (centres undefined) here?
The cytotoxicity at 10 µM was -20.7%.

Which cytotoxicity at 10 µM does the source give for COc1cc(NC(=O)c2ccccc2F)c(C(=O)N(C)C)cc1OC here?
Its cytotoxicity at 10 µM is -14.8%.

Which cytotoxicity at 10 µM does the source give for COc1ccc(NC(C)C(=O)NCCc2cccs2)cc1F (centres undefined) here?
The cytotoxicity at 10 µM was -13.5%.

Which cytotoxicity at 10 µM does the source give for O=C(c1ccccc1)N1CC[C@H]2C[C@@H](c3nnc(C4CC4)o3)O[C@@H]2C1 here?
Its cytotoxicity at 10 µM is -99.2%.

With O=C(c1ccccc1)N1CC[C@H]2C[C@H](c3nnc(C4CC4)o3)O[C@@H]2C1 as the compound, how does the cytotoxicity at 10 µM read?
The cytotoxicity at 10 µM was -102%.

For O=C(N1CCCC1)N1CCn2c(Cn3cccn3)cnc2C1, which cytotoxicity at 10 µM is on record?
Its cytotoxicity at 10 µM is -69.1%.
